In ChEMBL document CHEMBL3745673, “Synthesis, antimycobacterial screening and ligand-based molecular docking studies on novel pyrrole derivatives bearing pyrazoline, isoxazole and phenyl thiourea moieties” (Eur J Med Chem, 2016):
In brackets after ≈: the same amount, converted by molar mass. Activity calls are given as the source filed them. No cut-off for these calls is given here.

Assays:
Escherichia coli = assay: Antibacterial activity against Escherichia coli after 18 hrs by broth microdilution method; type: functional
Method in brief: (§1)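 Broth microdilution; compounds dissolved in DMSO (10 mg in 1 mL), serially diluted in Mueller-Hinton medium to 0.2–100 µg/mL. MIC taken as lowest concentration giving no visible growth. DMSO solvent control at matching dilutions.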

Staphylococcus aureus = assay: Antibacterial activity against Staphylococcus aureus after 18 hrs by broth microdilution method; type: functional; method in brief: as §1
[1] = tested on: Mycobacterium tuberculosis; assay: Inhibition of Mycobacterium tuberculosis His6-tagged InhA expressed in Escherichia coli BL21 using trans-2-dodecenoyl-coA as substrate at 50 uM

`CC(=O)N1N=C(c2ccc(-n3cccc3)cc2)CC1c1ccc(F)cc1` (configuration not stated) was tested, and the MIC (Escherichia coli) was 12.5 µg/mL (≈ 36 µM) and the MIC (Staphylococcus aureus) was 12.5 µg/mL (≈ 36 µM).
In the case of `c1coc(-c2cc(-c3ccc(-n4cccc4)cc3)on2)c1`, the MIC (Escherichia coli) is reported as 25 µg/mL (≈ 90.5 µM) and the MIC (Staphylococcus aureus) is reported as 50 µg/mL (≈ 181 µM).
`Cc1ccc(C)n1-c1ccccc1NC(=S)Nc1ccccc1` was tested, and the MIC (Escherichia coli) was 0.2 µg/mL (≈ 0.622 µM) and the MIC (Staphylococcus aureus) was 0.8 µg/mL (≈ 2.49 µM).
With `Clc1ccc(-c2cc(-c3ccc(-n4cccc4)cc3)on2)cc1` the MIC (Escherichia coli) was 25 µg/mL (≈ 77.9 µM) and the MIC (Staphylococcus aureus) was 25 µg/mL (≈ 77.9 µM).
`Cc1ccc(C)n1-c1ccccc1NC(=S)Nc1cccc(Cl)c1` gave an MIC (Escherichia coli) of 0.4 µg/mL (≈ 1.12 µM) and an MIC (Staphylococcus aureus) of 0.2 µg/mL (≈ 0.562 µM).
Compound `Brc1cccc(-c2cc(-c3ccc(-n4cccc4)cc3)on2)c1` has an MIC (Escherichia coli) of 25 µg/mL (≈ 68.5 µM) and an MIC (Staphylococcus aureus) of 25 µg/mL (≈ 68.5 µM).
`O=C(/C=C/c1ccccc1)c1ccc(-n2cccc2)cc1` was tested, and the MIC (Escherichia coli) was 25 µg/mL (≈ 91.5 µM) and the MIC (Staphylococcus aureus) was 25 µg/mL (≈ 91.5 µM).
For `CC(C)c1ccc(/C=C/C(=O)c2ccc(-n3cccc3)cc2)cc1`, the MIC (Escherichia coli) was 12.5 µg/mL (≈ 39.6 µM) and the MIC (Staphylococcus aureus) was 12.5 µg/mL (≈ 39.6 µM).
`O=C(/C=C/c1c(Cl)cccc1Cl)c1ccc(-n2cccc2)cc1` gave an MIC (Escherichia coli) of 50 µg/mL (≈ 146 µM) and an MIC (Staphylococcus aureus) of 25 µg/mL (≈ 73.1 µM).
Work on `COc1ccc(/C=C/C(=O)c2ccc(-n3cccc3)cc2)cc1` yielded an MIC (Escherichia coli) of 12.5 µg/mL (≈ 41.2 µM) and an MIC (Staphylococcus aureus) of 25 µg/mL (≈ 82.4 µM).
`CCn1cc(C(=O)O)c(=O)c2cc(F)c(N3CCNCC3)cc21` [NORFLOXACIN] showed an MIC (Escherichia coli) of 4 µg/mL (≈ 12.5 µM) and an MIC (Staphylococcus aureus) of 2.02 µg/mL (≈ 6.33 µM).
For `Clc1ccccc1-c1cc(-c2ccc(-n3cccc3)cc2)on1`, the MIC (Escherichia coli) was 50 µg/mL (≈ 156 µM) and the MIC (Staphylococcus aureus) was 50 µg/mL (≈ 156 µM).
`COc1cccc(C2CC(c3ccc(-n4cccc4)cc3)=NN2C(C)=O)c1` (configuration not stated) showed an MIC (Escherichia coli) of 50 µg/mL (≈ 139 µM) and an MIC (Staphylococcus aureus) of 25 µg/mL (≈ 69.6 µM).
With `Cc1ccc(C)n1-c1ccccc1NC(=S)Nc1ccc(F)cc1` the MIC (Escherichia coli) was 0.8 µg/mL (≈ 2.36 µM) and the MIC (Staphylococcus aureus) was 0.8 µg/mL (≈ 2.36 µM).
With `Cc1ccc(C)n1-c1ccccc1NC(=S)Nc1ccccc1Br` the MIC (Escherichia coli) was 0.8 µg/mL (≈ 2 µM) and the MIC (Staphylococcus aureus) was 1.6 µg/mL (≈ 4 µM).
`COc1ccc(C2CC(c3ccc(-n4cccc4)cc3)=NN2C(C)=O)cc1OC` (configuration not stated) showed an MIC (Escherichia coli) of 12.5 µg/mL (≈ 32.1 µM) and an MIC (Staphylococcus aureus) of 25 µg/mL (≈ 64.2 µM).
Work on `O=C(/C=C/c1ccccc1Br)c1ccc(-n2cccc2)cc1` yielded an MIC (Escherichia coli) of 25 µg/mL (≈ 71 µM) and an MIC (Staphylococcus aureus) of 50 µg/mL (≈ 142 µM).
In the case of `O=C(/C=C/c1cccc(Oc2ccccc2)c1)c1ccc(-n2cccc2)cc1`, the MIC (Escherichia coli) is reported as 50 µg/mL (≈ 137 µM) and the MIC (Staphylococcus aureus) is reported as 50 µg/mL (≈ 137 µM).
With `CC(=O)N1N=C(c2ccc(-n3cccc3)cc2)CC1c1c(Cl)cccc1Cl` (configuration not stated) the MIC (Escherichia coli) was 50 µg/mL (≈ 126 µM) and the MIC (Staphylococcus aureus) was 25 µg/mL (≈ 62.8 µM).
For `CC(=O)N1N=C(c2ccc(-n3cccc3)cc2)CC1c1ccccc1Cl` (configuration not stated), the MIC (Escherichia coli) was 25 µg/mL (≈ 68.7 µM) and the MIC (Staphylococcus aureus) was 50 µg/mL (≈ 137 µM).
Compound `CC(=O)N1N=C(c2ccc(-n3cccc3)cc2)CC1c1ccc(C)cc1` (configuration not stated) has an MIC (Escherichia coli) of 12.5 µg/mL (≈ 36.4 µM) and an MIC (Staphylococcus aureus) of 25 µg/mL (≈ 72.8 µM).
Compound `Cc1ccc(-c2cc(-c3ccc(-n4cccc4)cc3)on2)cc1` has an MIC (Escherichia coli) of 12.5 µg/mL (≈ 41.6 µM) and an MIC (Staphylococcus aureus) of 25 µg/mL (≈ 83.2 µM).
`Clc1ccc(-c2cc(-c3ccc(-n4cccc4)cc3)on2)c(Cl)c1` showed an MIC (Escherichia coli) of 50 µg/mL (≈ 141 µM) and an MIC (Staphylococcus aureus) of 25 µg/mL (≈ 70.4 µM).
Work on `c1ccc(-c2cc(-c3ccc(-n4cccc4)cc3)on2)cc1` yielded an MIC (Escherichia coli) of 25 µg/mL (≈ 87.3 µM) and an MIC (Staphylococcus aureus) of 50 µg/mL (≈ 175 µM).
`COc1ccc(-c2cc(-c3ccc(-n4cccc4)cc3)on2)cc1OC` gave an MIC (Escherichia coli) of 25 µg/mL (≈ 72.2 µM) and an MIC (Staphylococcus aureus) of 25 µg/mL (≈ 72.2 µM).
In the case of `Clc1cccc(-c2cc(-c3ccc(-n4cccc4)cc3)on2)c1Cl`, the MIC (Escherichia coli) is reported as 25 µg/mL (≈ 70.4 µM) and the MIC (Staphylococcus aureus) is reported as 50 µg/mL (≈ 141 µM).
With `Cc1ccc(C)n1-c1ccccc1NC(=S)Nc1ccc(Cl)cc1` the inhibition [1] was “inactive”, the MIC (Escherichia coli) was 0.2 µg/mL (≈ 0.562 µM) and the MIC (Staphylococcus aureus) was 0.2 µg/mL (≈ 0.562 µM).
`c1ccc(Oc2cccc(-c3cc(-c4ccc(-n5cccc5)cc4)on3)c2)cc1` was tested, and the MIC (Escherichia coli) was 50 µg/mL (≈ 132 µM) and the MIC (Staphylococcus aureus) was 50 µg/mL (≈ 132 µM).
In the case of `COc1cccc(/C=C/C(=O)c2ccc(-n3cccc3)cc2)c1`, the MIC (Escherichia coli) is reported as 12.5 µg/mL (≈ 41.2 µM) and the MIC (Staphylococcus aureus) is reported as 25 µg/mL (≈ 82.4 µM).
With `O=C(O)c1cn(C2CC2)c2cc(N3CCNCC3)c(F)cc2c1=O` [CIPROFLOXACIN] the MIC (Staphylococcus aureus) was 0.15 µg/mL (≈ 0.453 µM).
With `Brc1ccccc1-c1cc(-c2ccc(-n3cccc3)cc2)on1` the MIC (Escherichia coli) was 50 µg/mL (≈ 137 µM) and the MIC (Staphylococcus aureus) was 50 µg/mL (≈ 137 µM).
`Fc1ccc(-c2cc(-c3ccc(-n4cccc4)cc3)on2)cc1` gave an MIC (Escherichia coli) of 12.5 µg/mL (≈ 41.1 µM) and an MIC (Staphylococcus aureus) of 25 µg/mL (≈ 82.1 µM).
Work on `Oc1cc(Cl)ccc1Oc1ccc(Cl)cc1Cl` yielded an inhibition [1] greater than 99%.
Compound `COc1ccc(C2CC(c3ccc(-n4cccc4)cc3)=NN2C(C)=O)c(OC)c1` (configuration not stated) has an MIC (Escherichia coli) of 12.5 µg/mL (≈ 32.1 µM) and an MIC (Staphylococcus aureus) of 25 µg/mL (≈ 64.2 µM).
In the case of `COc1ccc(/C=C/C(=O)c2ccc(-n3cccc3)cc2)cc1OC`, the MIC (Escherichia coli) is reported as 12.5 µg/mL (≈ 37.5 µM) and the MIC (Staphylococcus aureus) is reported as 12.5 µg/mL (≈ 37.5 µM).
`Clc1cccc(Cl)c1-c1cc(-c2ccc(-n3cccc3)cc2)on1` gave an MIC (Escherichia coli) of 50 µg/mL (≈ 141 µM) and an MIC (Staphylococcus aureus) of 25 µg/mL (≈ 70.4 µM).
In the case of `O=C(/C=C/c1ccc(Cl)cc1Cl)c1ccc(-n2cccc2)cc1`, the MIC (Escherichia coli) is reported as 50 µg/mL (≈ 146 µM) and the MIC (Staphylococcus aureus) is reported as 50 µg/mL (≈ 146 µM).
With `CC(=O)N1N=C(c2ccc(-n3cccc3)cc2)CC1c1ccccc1Br` (configuration not stated) the MIC (Escherichia coli) was 50 µg/mL (≈ 122 µM) and the MIC (Staphylococcus aureus) was 100 µg/mL (≈ 245 µM).
`Cc1ccc(C)n1-c1ccccc1NC(=S)Nc1ccc(Cl)c(Cl)c1` gave an inhibition [1] of 13%, an MIC (Escherichia coli) of 0.2 µg/mL (≈ 0.512 µM) and an MIC (Staphylococcus aureus) of 0.2 µg/mL (≈ 0.512 µM).
`Cc1ccc(C)n1-c1ccccc1NC(=S)Nc1ccc([N+](=O)[O-])cc1` was tested, and the MIC (Escherichia coli) was 0.4 µg/mL (≈ 1.09 µM) and the MIC (Staphylococcus aureus) was 0.2 µg/mL (≈ 0.546 µM).
`Cc1ccc(C)n1-c1ccccc1NC(=S)Nc1cccc(Br)c1` showed an MIC (Escherichia coli) of 0.2 µg/mL (≈ 0.5 µM) and an MIC (Staphylococcus aureus) of 0.2 µg/mL (≈ 0.5 µM).
With `CC(=O)N1N=C(c2ccc(-n3cccc3)cc2)CC1c1ccco1` (configuration not stated) the MIC (Escherichia coli) was 100 µg/mL (≈ 313 µM) and the MIC (Staphylococcus aureus) was 50 µg/mL (≈ 157 µM).
For `O=C(/C=C/c1cccc(Cl)c1Cl)c1ccc(-n2cccc2)cc1`, the MIC (Escherichia coli) was 50 µg/mL (≈ 146 µM) and the MIC (Staphylococcus aureus) was 25 µg/mL (≈ 73.1 µM).
`O=C(/C=C/c1ccccc1Cl)c1ccc(-n2cccc2)cc1` showed an MIC (Escherichia coli) of 50 µg/mL (≈ 162 µM) and an MIC (Staphylococcus aureus) of 25 µg/mL (≈ 81.2 µM).
For `CC(=O)N1N=C(c2ccc(-n3cccc3)cc2)CC1c1cccc(Cl)c1Cl` (configuration not stated), the MIC (Escherichia coli) was 50 µg/mL (≈ 126 µM) and the MIC (Staphylococcus aureus) was 25 µg/mL (≈ 62.8 µM).
With `Cc1ccc(NC(=S)Nc2ccccc2-n2c(C)ccc2C)cc1` the MIC (Escherichia coli) was 6.25 µg/mL (≈ 18.6 µM) and the MIC (Staphylococcus aureus) was 0.4 µg/mL (≈ 1.19 µM).
With `CC(=O)N1N=C(c2ccc(-n3cccc3)cc2)CC1c1ccc(Cl)cc1` (configuration not stated) the MIC (Escherichia coli) was 50 µg/mL (≈ 137 µM) and the MIC (Staphylococcus aureus) was 25 µg/mL (≈ 68.7 µM).
`O=C(/C=C/c1ccc(Cl)cc1)c1ccc(-n2cccc2)cc1` was tested, and the MIC (Escherichia coli) was 50 µg/mL (≈ 162 µM) and the MIC (Staphylococcus aureus) was 50 µg/mL (≈ 162 µM).
With `CC(=O)N1N=C(c2ccc(-n3cccc3)cc2)CC1c1cccc(Br)c1` (configuration not stated) the MIC (Escherichia coli) was 25 µg/mL (≈ 61.2 µM) and the MIC (Staphylococcus aureus) was 50 µg/mL (≈ 122 µM).
`CC(=O)N1N=C(c2ccc(-n3cccc3)cc2)CC1c1cccc(Oc2ccccc2)c1` (configuration not stated) was tested, and the MIC (Escherichia coli) was 50 µg/mL (≈ 119 µM) and the MIC (Staphylococcus aureus) was 100 µg/mL (≈ 237 µM).
With `O=C(/C=C/c1cccc(Br)c1)c1ccc(-n2cccc2)cc1` the MIC (Escherichia coli) was 25 µg/mL (≈ 71 µM) and the MIC (Staphylococcus aureus) was 50 µg/mL (≈ 142 µM).
`CC(=O)N1N=C(c2ccc(-n3cccc3)cc2)CC1c1ccc(Cl)cc1Cl` (configuration not stated) showed an MIC (Escherichia coli) of 25 µg/mL (≈ 62.8 µM) and an MIC (Staphylococcus aureus) of 50 µg/mL (≈ 126 µM).
Compound `O=C(/C=C/c1ccco1)c1ccc(-n2cccc2)cc1` has an MIC (Escherichia coli) of 25 µg/mL (≈ 95 µM) and an MIC (Staphylococcus aureus) of 25 µg/mL (≈ 95 µM).
With `O=C(/C=C/c1ccc(F)cc1)c1ccc(-n2cccc2)cc1` the MIC (Escherichia coli) was 12.5 µg/mL (≈ 42.9 µM) and the MIC (Staphylococcus aureus) was 25 µg/mL (≈ 85.8 µM).
Compound `O=C(/C=C/c1ccccc1O)c1ccc(-n2cccc2)cc1` has an MIC (Escherichia coli) of 50 µg/mL (≈ 173 µM) and an MIC (Staphylococcus aureus) of 50 µg/mL (≈ 173 µM).
For `CC(=O)N1N=C(c2ccc(-n3cccc3)cc2)CC1c1ccccc1` (configuration not stated), the MIC (Escherichia coli) was 50 µg/mL (≈ 152 µM) and the MIC (Staphylococcus aureus) was 50 µg/mL (≈ 152 µM).
